Reference: ChEMBL document CHEMBL4382197, “Discovery of QCA570 as an Exceptionally Potent and Efficacious Proteolysis Targeting Chimera (PROTAC) Degrader of the Bromodomain and Extra-Terminal (BET) Proteins Capable of Inducing Complete and Durable Tumor Regression” (J Med Chem, 2018)
Activity calls are given as the source filed them.

Key:
Mus musculus [1] = assay: In vivo Protac activity at cereblon/cullin/BRD4 in tumor of human RS4:11 cells xenografted in SCID mouse assessed as reduction in BRD4 protein expression at 1 to 5 mg/kg, iv administered as single dose and measured at 1 to 6 hrs post dose by Western blot analysis; type: functional, organism-based
In short: (§1)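 SCID mice bearing subcutaneous RS4;11 tumors were given a single intravenous dose of 1 or 5 mg/kg. Tumors were harvested at 1, 6 and 24 h, two mice per time point. Tissue was ground in liquid nitrogen and lysed in CST buffer with protease inhibitors. 20 µg lysate per lane was probed for BRD2, BRD3, BRD4, c-Myc and cleaved PARP, with GAPDH as loading control.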

Mus musculus [2] = assay: In vivo Protac activity at cereblon/cullin/BRD4 in tumor of human RS4:11 cells xenografted in SCID mouse assessed as reduction in BRD4 protein expression at 1 to 5 mg/kg, iv administered as single dose and measured at 24 hrs post dose by Western blot analysis; type: functional, organism-based; in short: as §1
RS4-11 [3] = assay: Antitumor activity against human RS4:11 cells xenografted in SCID mouse assessed tumor regression at 1 to 5 mg/kg, iv administered 3 times per week for 3 weeks; type: functional, organism-based
In short: (§2)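 RS4;11 xenografts: 5×10^6 cells in 50% Matrigel injected subcutaneously on the dorsal side of SCID mice, one tumor per mouse. Randomized to treatment or vehicle at ~100 mm3. Intravenous dosing on several schedules, including 3 times per week for 3 weeks and weekly. Volume = L × W2/2; body weight tracked.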

Mus musculus [4] = assay: In vivo Protac activity at cereblon/cullin/BRD3 in tumor of human RS4:11 cells xenografted in SCID mouse assessed as reduction in BRD3 protein expression at 1 to 5 mg/kg, iv administered as single dose and measured at 1 to 6 hrs post dose by Western blot analysis; type: functional, organism-based; in short: as §1
RS4-11 [5] = assay: Induction apoptosis in human RS4:11 cells assessed as caspase-3 activation at 0.3 nM after 24 hrs by Western blot analysis; type: functional, cell-based
In short: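 Cells (1.5–2×10^6/well) were treated for 24 h, washed in cold PBS and lysed in RIPA with protease inhibitors. 20 µg lysate was run on 4–20% or 4–12% gels and transferred to PVDF. Blots were probed for cleaved PARP and cleaved caspase 3, with GAPDH as loading control. Detection by ECL.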

MOLM-13 = assay: Induction of apoptosis in human MOLM13 cells at 1 nM after 24 hrs by Annexin V/propidium iodine-double staining-based flow cytometry relative to control; type: functional
In short: (§3)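 Leukemia cells were treated for 24 h or 48 h at the indicated concentrations. They were then collected, washed in cold PBS and stained with Annexin V and propidium iodide. Apoptotic fraction was measured by flow cytometry.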

[6] = target: T1, Protein cereblon/Bromodomain-containing protein 2/Cullin-4A (Homo sapiens) (UniProt P25440+Q96SW2+Q13619); assay: Protac activity at cereblon/cullin 4A/BRD2 in human RS4:11 cells assessed as BRD2 degradation at 0.5 nM after 3 hrs by Western blot analysis; type: cell-based
[7] = Drug uptake in intestine of SCID mouse xenografted with human RS4:11 cells at 5 mg/kg, iv measured at 6 hrs by LC-MS/MS analysis; type: ADME, organism-based; conditions: in vivo, BLD = below limit of detection
In short: (§4)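 Female SCID mice with RS4;11 tumors received a single 5 mg/kg intravenous dose in 20% PCP/80% PBS. Plasma (heparin) and tissues were taken at 1, 3 and 6 h, one mouse per time point in duplicate. Plasma was precipitated with acetonitrile containing internal standard. Tissues were homogenized 5:1 in 20% acetonitrile. Quantified by LC-MS/MS against spiked plasma standards (2–2000 ng/mL); values in ng/ml or ng/g.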

[8] = target: T2, Protein cereblon/Bromodomain-containing protein 3/Cullin-4A (Homo sapiens) (UniProt Q15059+Q96SW2+Q13619); assay: Protac activity at cereblon/cullin 4A/BRD3 in human RS4:11 cells assessed as BRD3 degradation at 10 pM after 3 hrs by Western blot analysis; type: cell-based
[9] = target: T2, Protein cereblon/Bromodomain-containing protein 3/Cullin-4A (Homo sapiens); assay: Protac activity at cereblon/cullin 4A/BRD3 in human MV4-11 cells assessed as BRD3 degradation at 10 pM after 3 hrs by Western blot analysis; type: cell-based
RS4-11 [10] = assay: Induction of apoptosis in human RS4:11 cells at 0.3 to 10 nM after 24 hrs by Annexin V/propidium iodine-double staining-based flow cytometry relative to control; type: functional; in short: as §3
[11] = target: T1, Protein cereblon/Bromodomain-containing protein 2/Cullin-4A (Homo sapiens); assay: Protac activity at cereblon/cullin 4A/BRD2 in human RS4:11 cells assessed as BRD2 degradation at 0.5 nM after 3 hrs in presence of lenalidomide by Western blot analysis; type: cell-based
In short: (§5)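 RS4;11 cells were pre-treated for 2 h with DMSO, lenalidomide (10 μM), MLN4924 (1 μM) or MG-132 (20 μM). The degrader was then added at 0.5 nM for 3 h. Lysates were immunoblotted for BRD2, BRD3 and BRD4, with GAPDH as loading control.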

MV4-11 [12] = assay: Antitumor activity against human MV4-11 cells xenografted in SCID mouse assessed tumor regression at 1 mg/kg, iv administered 3 times per week for 2 weeks; type: functional, organism-based
In short: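 MV4;11 xenografts: 5×10^6 cells in 50% Matrigel injected subcutaneously on the dorsal side of SCID mice, one tumor per mouse. Mice randomized at ~100 mm3. Dosed intravenously three times a week for two weeks. Tumor volume = L × W2/2; body weight monitored.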

RS4-11 [13] = assay: Antitumor activity against human RS4:11 cells xenografted in SCID mouse assessed tumor growth inhibition at 5 mg/kg, iv administered weekly; type: functional, organism-based; in short: as §2
[14] = target: Protein cereblon/Bromodomain-containing protein 4/Cullin-4A (Homo sapiens) (UniProt O60885+Q96SW2+Q13619); assay: Protac activity at cereblon/cullin 4A/BRD4 in human RS4:11 cells assessed as BRD4 degradation at 0.5 nM after 3 hrs by Western blot analysis; type: cell-based
[15] = target: T2, Protein cereblon/Bromodomain-containing protein 3/Cullin-4A (Homo sapiens); assay: Protac activity at cereblon/cullin 4A/BRD3 in human RS4:11 cells assessed as BRD3 degradation at 0.5 nM after 3 hrs in presence of proteasome inhibitor MG132 by Western blot analysis; type: cell-based; in short: as §5
[16] = target: T2, Protein cereblon/Bromodomain-containing protein 3/Cullin-4A (Homo sapiens); assay: Protac activity at cereblon/cullin 4A/BRD3 in human RS4:11 cells assessed as BRD3 degradation at 0.5 nM after 3 hrs in presence of lenalidomide by Western blot analysis; type: cell-based; in short: as §5
MV4-11 [17] = assay: Induction of apoptosis in human MV4-11 cells after 24 to 48 hrs by Annexin V/propidium iodine-double staining-based flow cytometry; type: functional, cell-based; in short: as §3
[18] = Drug uptake in liver of SCID mouse xenografted with human RS4:11 cells at 5 mg/kg, iv measured at 6 hrs by LC-MS/MS analysis; type: ADME, organism-based; conditions: in vivo, BLD = below limit of detection; in short: as §4
MV4-11 [19] = assay: Growth inhibition of human MV4-11 cells after 96 hrs by CCK8 assay; type: functional, cell-based; conditions: MV4-11, 96 h
[20] = target: T1, Protein cereblon/Bromodomain-containing protein 2/Cullin-4A (Homo sapiens); assay: Protac activity at cereblon/cullin 4A/BRD2 in human RS4:11 cells assessed as BRD2 degradation at 0.5 nM after 3 hrs in presence of neddylation inhibitor MLN4924 by Western blot analysis; type: cell-based; in short: as §5
RS4-11 [21] = assay: Growth inhibition of human RS4:11 cells after 96 hrs by CCK8 assay; type: functional, cell-based; conditions: RS4-11, 96 h

T1 sequence (P25440 whole entry, looked up): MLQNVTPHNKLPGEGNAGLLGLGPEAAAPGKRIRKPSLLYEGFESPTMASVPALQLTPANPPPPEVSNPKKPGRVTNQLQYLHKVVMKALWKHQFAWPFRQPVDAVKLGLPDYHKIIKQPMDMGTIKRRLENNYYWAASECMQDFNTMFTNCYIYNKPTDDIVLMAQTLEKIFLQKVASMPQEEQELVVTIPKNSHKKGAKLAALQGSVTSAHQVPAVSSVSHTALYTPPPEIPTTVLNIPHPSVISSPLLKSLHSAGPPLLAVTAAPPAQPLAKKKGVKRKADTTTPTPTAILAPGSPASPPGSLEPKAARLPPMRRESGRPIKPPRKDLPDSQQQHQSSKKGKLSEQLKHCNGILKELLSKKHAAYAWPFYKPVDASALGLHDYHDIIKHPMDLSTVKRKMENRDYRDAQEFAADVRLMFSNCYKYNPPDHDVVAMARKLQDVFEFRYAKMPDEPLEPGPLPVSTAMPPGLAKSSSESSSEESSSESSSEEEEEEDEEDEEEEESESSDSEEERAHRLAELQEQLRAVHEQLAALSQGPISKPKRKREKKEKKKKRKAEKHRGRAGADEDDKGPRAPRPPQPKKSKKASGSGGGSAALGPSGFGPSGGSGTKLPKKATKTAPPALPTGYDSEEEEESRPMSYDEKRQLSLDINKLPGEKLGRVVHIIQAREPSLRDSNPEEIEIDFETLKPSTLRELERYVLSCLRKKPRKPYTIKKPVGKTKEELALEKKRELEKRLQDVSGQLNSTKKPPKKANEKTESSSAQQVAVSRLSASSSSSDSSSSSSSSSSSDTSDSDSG
T1 sequence (Q13619 whole entry, looked up): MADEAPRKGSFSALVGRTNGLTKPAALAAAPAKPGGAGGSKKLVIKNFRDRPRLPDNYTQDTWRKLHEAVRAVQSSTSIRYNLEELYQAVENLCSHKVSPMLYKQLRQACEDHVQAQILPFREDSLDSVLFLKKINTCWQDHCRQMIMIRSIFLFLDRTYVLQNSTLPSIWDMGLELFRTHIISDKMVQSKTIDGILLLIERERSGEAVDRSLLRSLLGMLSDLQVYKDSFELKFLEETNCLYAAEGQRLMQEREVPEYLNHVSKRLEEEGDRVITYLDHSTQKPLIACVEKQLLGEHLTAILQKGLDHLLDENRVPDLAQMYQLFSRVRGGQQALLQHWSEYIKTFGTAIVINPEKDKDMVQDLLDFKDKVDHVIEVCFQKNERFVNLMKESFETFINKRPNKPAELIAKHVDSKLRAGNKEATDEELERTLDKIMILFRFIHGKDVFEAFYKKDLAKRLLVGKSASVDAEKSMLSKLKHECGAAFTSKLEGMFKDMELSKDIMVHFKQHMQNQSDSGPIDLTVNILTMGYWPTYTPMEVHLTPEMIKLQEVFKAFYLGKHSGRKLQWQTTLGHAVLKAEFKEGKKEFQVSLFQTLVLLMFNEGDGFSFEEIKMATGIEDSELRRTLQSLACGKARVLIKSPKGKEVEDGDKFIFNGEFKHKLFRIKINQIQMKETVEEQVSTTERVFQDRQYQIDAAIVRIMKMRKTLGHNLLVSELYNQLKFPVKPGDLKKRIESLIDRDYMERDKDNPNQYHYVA
T1 sequence (Q96SW2 whole entry, looked up): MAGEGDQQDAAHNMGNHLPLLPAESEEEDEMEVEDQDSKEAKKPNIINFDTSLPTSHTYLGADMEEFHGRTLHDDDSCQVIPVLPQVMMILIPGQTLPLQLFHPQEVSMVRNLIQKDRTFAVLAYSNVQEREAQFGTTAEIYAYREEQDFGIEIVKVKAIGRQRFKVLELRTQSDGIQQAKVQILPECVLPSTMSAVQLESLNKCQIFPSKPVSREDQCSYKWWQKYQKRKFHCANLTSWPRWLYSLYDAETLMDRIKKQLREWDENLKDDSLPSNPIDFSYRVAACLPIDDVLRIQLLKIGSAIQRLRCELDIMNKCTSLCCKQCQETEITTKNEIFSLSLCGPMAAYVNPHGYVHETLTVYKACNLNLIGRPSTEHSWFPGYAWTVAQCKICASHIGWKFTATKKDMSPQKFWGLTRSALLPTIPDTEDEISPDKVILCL
T2 sequence (Q13619 whole entry, looked up): as the sequence (Q13619 whole entry, looked up) above
T2 sequence (Q15059 whole entry, looked up): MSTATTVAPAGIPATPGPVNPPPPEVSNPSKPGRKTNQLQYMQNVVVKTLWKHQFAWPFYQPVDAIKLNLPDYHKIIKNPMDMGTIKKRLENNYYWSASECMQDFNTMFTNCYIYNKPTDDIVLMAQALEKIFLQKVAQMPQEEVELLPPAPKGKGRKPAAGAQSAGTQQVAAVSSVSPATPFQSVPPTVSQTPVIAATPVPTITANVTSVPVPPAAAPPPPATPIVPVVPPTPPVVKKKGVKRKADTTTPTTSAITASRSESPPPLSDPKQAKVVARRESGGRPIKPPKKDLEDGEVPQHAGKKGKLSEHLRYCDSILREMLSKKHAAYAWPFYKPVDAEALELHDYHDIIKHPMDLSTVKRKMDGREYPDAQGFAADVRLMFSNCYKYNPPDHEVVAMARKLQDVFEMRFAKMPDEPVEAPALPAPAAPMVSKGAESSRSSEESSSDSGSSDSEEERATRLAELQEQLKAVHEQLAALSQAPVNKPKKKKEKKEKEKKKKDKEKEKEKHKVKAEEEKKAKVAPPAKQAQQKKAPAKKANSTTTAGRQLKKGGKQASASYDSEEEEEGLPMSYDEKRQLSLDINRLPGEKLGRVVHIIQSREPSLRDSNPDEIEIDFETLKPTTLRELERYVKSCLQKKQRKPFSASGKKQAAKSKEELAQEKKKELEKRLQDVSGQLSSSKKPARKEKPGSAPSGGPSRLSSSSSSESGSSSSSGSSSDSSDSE
T2 sequence (Q96SW2 whole entry, looked up): as the sequence (Q96SW2 whole entry, looked up) above

Cc1nnc2n1Cc1sc(C#Cc3cnn(CCCC#Cc4cccc5c4CN(C4CCC(=O)NC4=O)C5=O)c3)c(Cc3ccccc3)c1OC2 (configuration not stated)
Bld: Drug uptake [7] | Drug uptake [18]
>60%: Activity (MOLM-13)
active: Activity (Mus musculus [1]) | Activity (Mus musculus [2]) | Activity (RS4-11 [3]) | Activity (Mus musculus [4]) | Activity [6] | Activity [8] | Activity [9] | Activity (MV4-11 [12]) | TGI (RS4-11 [13]) | Activity [14] | Activity (MV4-11 [17]) Dose-dependent effect
inactive: Activity (RS4-11 [5]) | Activity [11] | Activity [15] | Activity [16] | Activity [20]
0.0083 nM: IC50 (MV4-11 [19])
15 - 30%: Activity (RS4-11 [10])
0.032 nM: IC50 (RS4-11 [21])
